Results from BindingDB's records for doi:10.1016/j.bmcl.2014.05.064 (The University of Tokyo, 2014).

What follows are molecules tested against T1, NPC intracellular cholesterol transporter 1 [I1061T] (Homo sapiens, UniProt O15118, I1061T) (assay: Binding affinity to FLAG/tGFP-tagged NPC1 I1061T mutant (unknown origin) expressed in HEK293 cells assessed as localization after 24 hrs by fluorescence microscopy).
T1 construct: gene NPC1
T1 sequence (O15118 23-1278 I1061T limits assumed): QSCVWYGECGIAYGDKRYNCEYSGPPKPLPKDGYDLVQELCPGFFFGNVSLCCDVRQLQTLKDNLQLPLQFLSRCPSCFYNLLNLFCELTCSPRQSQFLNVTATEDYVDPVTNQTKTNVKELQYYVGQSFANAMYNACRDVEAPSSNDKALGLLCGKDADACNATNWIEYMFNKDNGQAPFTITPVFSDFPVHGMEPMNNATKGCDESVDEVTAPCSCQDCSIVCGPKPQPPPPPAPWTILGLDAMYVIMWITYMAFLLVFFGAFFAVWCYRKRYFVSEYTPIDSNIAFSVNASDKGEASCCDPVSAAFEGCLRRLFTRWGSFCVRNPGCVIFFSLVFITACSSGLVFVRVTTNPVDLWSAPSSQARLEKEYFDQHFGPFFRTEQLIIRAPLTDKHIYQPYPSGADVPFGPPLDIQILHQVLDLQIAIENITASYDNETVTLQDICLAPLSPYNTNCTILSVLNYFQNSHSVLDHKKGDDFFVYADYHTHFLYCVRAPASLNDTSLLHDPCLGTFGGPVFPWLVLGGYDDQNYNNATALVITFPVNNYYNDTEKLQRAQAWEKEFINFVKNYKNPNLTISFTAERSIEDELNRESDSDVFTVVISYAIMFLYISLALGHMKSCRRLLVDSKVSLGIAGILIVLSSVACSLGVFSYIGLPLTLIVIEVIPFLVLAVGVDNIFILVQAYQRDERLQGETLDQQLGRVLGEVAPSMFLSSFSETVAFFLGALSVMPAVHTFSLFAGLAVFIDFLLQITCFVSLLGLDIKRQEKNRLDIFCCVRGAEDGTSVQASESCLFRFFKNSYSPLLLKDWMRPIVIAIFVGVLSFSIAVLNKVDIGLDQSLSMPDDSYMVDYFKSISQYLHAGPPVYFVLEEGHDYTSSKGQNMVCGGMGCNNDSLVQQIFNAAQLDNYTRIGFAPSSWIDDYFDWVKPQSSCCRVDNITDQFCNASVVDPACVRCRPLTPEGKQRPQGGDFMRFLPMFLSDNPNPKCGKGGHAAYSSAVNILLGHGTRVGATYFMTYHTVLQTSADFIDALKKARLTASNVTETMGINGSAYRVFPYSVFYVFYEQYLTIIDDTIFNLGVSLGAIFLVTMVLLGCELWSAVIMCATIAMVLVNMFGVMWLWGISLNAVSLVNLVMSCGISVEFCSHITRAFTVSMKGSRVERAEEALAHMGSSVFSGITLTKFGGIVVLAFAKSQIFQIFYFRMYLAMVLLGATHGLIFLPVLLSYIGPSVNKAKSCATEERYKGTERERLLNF
Summary of the method: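 HEK293 cells stably expressing NPC1 I1061T-tGFP were exposed to compound for 24 h, fixed, and nuclei stained with Hoechst 33342. In the images, each cell was scored by tGFP pattern: ER 0, mixed ER+vesicle 0.5, vesicular 1. Scores were averaged to give the vesicular-localization percentage, and EC50 was taken from concentration-response. Data are mean ± standard deviation of three independent experiments.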
Molecule `C[C@H](COc1cc(C(F)(F)F)cc(C(F)(F)F)c1)[C@H]1CC[C@H]2[C@@H]3C[C@@H](O)[C@@]4(O)C[C@@H](OCC(=O)N5CCOCC5)CC[C@]4(C)[C@H]3CC[C@]12C` has an EC50 of over 10 µM.
`C[C@H](CCC(=O)N(C)C)[C@H]1CC[C@H]2[C@@H]3CC=C4C[C@@H](O)CC[C@]4(C)[C@H]3CC[C@]12C` [(4R)-4-[(1S,2R,5S,10S,11S,14R,15R)-5-hydroxy-2,15-dimethyltetracyclo[8.7.0.0^{2,7}.0^{11,15}]heptadec-7-en-14-yl]-N,N-dimethylpentanamide] gave an EC50 of 3.1 µM.
`CC(C)CCC[C@@H](C)[C@H]1CC[C@H]2[C@@H]3C[C@@H](O)[C@@]4(O)C[C@@H](O)CC[C@]4(C)[C@H]3CC[C@]12C` [CHEBI:28082] was tested, and the EC50 was 1.7 µM.
`CC(C)CCC[C@@H](C)[C@H]1CC[C@H]2[C@@H]3C(=O)C=C4C[C@@H](OCC(=O)N5CCOCC5)CC[C@]4(C)[C@H]3CC[C@]12C` gave an EC50 of 0.29 µM.
`C[C@H](CCCC(C)(C)O)[C@H]1CC[C@H]2[C@@H]3CC=C4C[C@@H](OCC(=O)N(C)C)CC[C@]4(C)[C@H]3CC[C@]12C` gave an EC50 of 1.4 µM.
Work on `C[C@H](CNC(=O)N(C)C)[C@H]1CC[C@H]2[C@@H]3C[C@@H](O)[C@@]4(O)C[C@@H](OCC(=O)N5CCOCC5)CC[C@]4(C)[C@H]3CC[C@]12C` yielded an EC50 of 6.8 µM.
In the case of `C[C@]12CC[C@H](O)CC1=CC[C@@H]1[C@@H]2CC[C@]2(C)C(=O)CC[C@@H]12` [Prasterone], the EC50 is reported as over 10 µM.
Work on `CC(C)CCC[C@@H](C)[C@H]1CC[C@H]2[C@@H]3[C@@H](O)C=C4C[C@@H](OCCO)CC[C@]4(C)[C@H]3CC[C@]12C` yielded an EC50 of 3.4 µM.
Work on `CC(C)CCC[C@@H](C)[C@H]1CC[C@H]2[C@@H]3[C@@H](O)C=C4C[C@@H](O)CC[C@]4(C)[C@H]3CC[C@]12C` [CHEBI:42989] yielded an EC50 of 3.4 µM.
With `C[C@H](CCCC(C)(C)O)[C@H]1CC[C@H]2[C@@H]3CC=C4C[C@@H](O)CC[C@]4(C)[C@H]3CC[C@]12C` [(1S,2R,5S,10S,11S,14R,15R)-14-[(2R)-6-hydroxy-6-methylheptan-2-yl]-2,15-dimethyltetracyclo[8.7.0.0^{2,7}.0^{11,15}]heptadec-7-en-5-ol] the EC50 was 3.3 µM.
`CCN(CC)CCO[C@H]1CC[C@@]2(C)C(=CC[C@H]3[C@@H]4CC[C@H]([C@H](C)CCCC(C)(C)O)[C@@]4(C)CC[C@@H]32)C1` gave an EC50 of 9.9 µM.
Work on `C[C@H](CCCC(C)(C)O)[C@H]1CC[C@H]2[C@@H]3C(=O)C=C4C[C@@H](O)CC[C@]4(C)[C@H]3CC[C@]12C` yielded an EC50 of 1.5 µM.
In the case of `CCN(CC)C(=O)CC[C@@H](C)[C@H]1CC[C@H]2[C@@H]3CC=C4C[C@@H](O)CC[C@]4(C)[C@H]3CC[C@]12C`, the EC50 is reported as 1.7 µM.
`CC(C)CCC[C@@H](C)[C@H]1CC[C@H]2[C@@H]3CC[C@@]4(O)[C@@H](O)[C@@H](O)CC[C@]4(C)[C@H]3CC[C@]12C` [Cholestane-3b,4b,5a-triol] showed an EC50 of 4.3 µM.
Work on `CC[C@H](/C=C/[C@@H](C)[C@H]1CC[C@H]2[C@@H]3C[C@@H](O)[C@@]4(O)C[C@@H](OCC(=O)N5CCOCC5)CC[C@]4(C)[C@H]3CC[C@]12C)C(C)C` yielded an EC50 of 0.36 µM.
`CC(C)CCC[C@@H](C)[C@H]1CC[C@H]2[C@@H]3[C@@H](O)C=C4C[C@@H](OC(=O)N5CCOCC5)CC[C@]4(C)[C@H]3CC[C@]12C` showed an EC50 of 6.1 µM.
In the case of `C[C@H](CCCC(C)(C)O)[C@H]1CC[C@H]2[C@@H]3CC=C4C[C@@H](OCC(=O)N5CCOCC5)CC[C@]4(C)[C@H]3CC[C@]12C`, the EC50 is reported as 0.88 µM.
In the case of `CC(C)CCC[C@@H](C)[C@H]1CC[C@H]2[C@@H]3C[C@@H](O)[C@@]4(O)C[C@@H](OCC(=O)N5CCCCC5)CC[C@]4(C)[C@H]3CC[C@]12C`, the EC50 is reported as 1.8 µM.
`C[C@H](CNC(=O)c1cc(C(F)(F)F)cc(C(F)(F)F)c1)[C@H]1CC[C@H]2[C@@H]3C[C@@H](O)[C@@]4(O)C[C@@H](OCC(=O)N5CCOCC5)CC[C@]4(C)[C@H]3CC[C@]12C` was tested, and the EC50 was 0.086 µM.
In the case of `CC(C)CC[C@H](O)[C@@H](C)[C@H]1CC[C@H]2[C@@H]3CC=C4C[C@@H](O)CC[C@]4(C)[C@H]3CC[C@]12C` [(1S,2R,5S,10S,11S,14R,15S)-14-[(2S,3S)-3-hydroxy-6-methylheptan-2-yl]-2,15-dimethyltetracyclo[8.7.0.0^{2,7}.0^{11,15}]heptadec-7-en-5-ol], the EC50 is reported as 2.9 µM.
`CC(C)CCC[C@@H](C)[C@H]1CC[C@H]2[C@@H]3[C@@H](O)C=C4C[C@@H](OCC(=O)N5CCOCC5)CC[C@]4(C)[C@H]3CC[C@]12C` gave an EC50 of 0.36 µM.
`CC(C)CCC[C@@H](C)[C@H]1CC[C@H]2[C@@H]3C(=O)C=C4C[C@@H](O)CC[C@]4(C)[C@H]3CC[C@]12C` [CHEBI:64294] was tested, and the EC50 was 8.7 µM.
For `C[C@H](CCCC(C)(C)O)[C@H]1CC[C@H]2[C@@H]3[C@@H](O)C=C4C[C@@H](O)CC[C@]4(C)[C@H]3CC[C@]12C`, the EC50 was 1.9 µM.
`CC(C)CCC[C@@H](C)[C@H]1CC[C@H]2[C@@H]3C[C@@H](O)[C@@]4(O)C[C@@H](OCCN5CCOCC5)CC[C@]4(C)[C@H]3CC[C@]12C` gave an EC50 of 1 µM.
For `CC(C)CCC[C@@H](C)[C@H]1CC[C@H]2[C@@H]3CC(=O)[C@H]4C[C@@H](O)CC[C@]4(C)[C@H]3CC[C@]12C` [5alpha-CHOLESTAN-3beta-OL-6-ONE], the EC50 was 3.4 µM.
`C[C@H](CCCC(C)(C)O)[C@H]1CC[C@H]2[C@@H]3C[C@@H](O)[C@@]4(O)C[C@@H](O)CC[C@]4(C)[C@H]3CC[C@]12C` gave an EC50 of 1.7 µM.
In the case of `CC(C)CCC[C@@H](C)[C@H]1CC[C@H]2[C@@H]3C[C@@H](O)[C@@]4(O)C[C@@H](OCC(=O)N(CCO)CCO)CC[C@]4(C)[C@H]3CC[C@]12C`, the EC50 is reported as 0.56 µM.
`C[C@H](CCCC(C)(C)O)[C@H]1CC[C@H]2[C@@H]3CCC4=CC(=O)CC[C@]4(C)[C@H]3CC[C@]12C` showed an EC50 of 4 µM.
`CC(C)CCC[C@@H](C)[C@H]1CC[C@H]2[C@@H]3CC(=O)[C@@]4(O)C[C@@H](O)CC[C@]4(C)[C@H]3CC[C@]12C` showed an EC50 of 1.7 µM.
With `CCN(CC)C(=O)CO[C@H]1CC[C@@]2(C)C(=CC[C@H]3[C@@H]4CC[C@H]([C@H](C)CCCC(C)(C)O)[C@@]4(C)CC[C@@H]32)C1` the EC50 was 4.8 µM.
For `CC(C)CCC[C@@H](C)[C@H]1CC[C@H]2[C@@H]3C[C@@H](O)[C@@]4(O)C[C@@H](OCC(N)=O)CC[C@]4(C)[C@H]3CC[C@]12C`, the EC50 was 0.84 µM.
Molecule `CC(C)C(=O)NC[C@@H](C)[C@H]1CC[C@H]2[C@@H]3C[C@@H](O)[C@@]4(O)C[C@@H](OCC(=O)N5CCOCC5)CC[C@]4(C)[C@H]3CC[C@]12C` has an EC50 of 0.37 µM.
`CC(C)CCC[C@@H](C)[C@H]1CC[C@H]2[C@@H]3C[C@@H](O)[C@@]4(O)C[C@@H](OCC(=O)N5CCOCC5)CC[C@]4(C)[C@H]3CC[C@]12C` showed an EC50 of 0.15 µM.
